Each structure is given as a SMILES string. ≈ marks a conversion by molar mass, not a printed value.

Among the data in ChEMBL document CHEMBL1143593, “In vitro metabolism of phenoxypropoxybiguanide analogues in human liver microsomes to potent antimalarial dihydrotriazines” (J Med Chem, 2005) are IC50 and Vmax values, retold here.

The test system of data set [1] is Plasmodium falciparum. In words: In vitro antimalarial activity for DHFR wild-type, chloroquine and pyrimethamine-sensitive Plasmodium falciparum D6. In kind it is functional, organism-based. A digest of the protocol:
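[3H]-hypoxanthine incorporation assay in folate-free medium. Two-fold dilutions; range 5000 (or 2500) ng/mL to 5 pg/mL for parent biguanides, 5 ng/mL to 5 fg/mL for dihydrotriazine metabolites. DMSO ≤0.002%. 37 °C under 90% N2/5% CO2/5% O2; label added at 48 h, harvest at 72 h, scintillation counting. Triplicate on three occasions; IC50 by sigmoid nonlinear regression versus drug-free controls.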

Data set [2] can be described thus: Maximum velocity against human liver microsomes; (n=6). In kind it is ADME, Microsome. In short, it runs like this: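 Pooled human liver microsomes, 1 mg/mL, in NADPH regenerating buffer (1.25 mM βNADP+, 3.3 mM glucose-6-phosphate, 3.3 mM MgCl2). Mix preincubated 5 min at 37 °C, then started with glucose-6-phosphate dehydrogenase (1 unit/mL final). Substrate at 25–500 µM, 90 min at 37 °C. Stopped with ice-cold acetonitrile containing internal standard. Dihydrotriazine metabolite quantified by LC-MS/MS against synthetic standard curves. Vmax from Michaelis–Menten nonlinear fit using only ≤200 µM data, n=6.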

For data set [3], the system named is Plasmodium falciparum. In words: In vitro antimalarial activity for DHFR mutant, chloroquine and pyrimethamine-resistant Plasmodium falciparum W2.

`CC(C)NC(=N)NC(=N)NOCCCOc1cc(Cl)c(Cl)cc1Cl`: the IC50 came out at 877 ng/mL (≈ 2210 nM) in data set [1] and 3790 ng/mL (≈ 9540 nM) in data set [3]. The Vmax in data set [2] was determined as 11.6 nmol/min/mg.

For `CC1(C)N=C(N)N=C(N)N1OCCCOc1cc(Cl)c(Cl)cc1Cl`, the concentration for half-maximal inhibition (IC50) in data set [1] is 0.02 ng/mL (≈ 0.0507 nM); in data set [3] it was 0.016 ng/mL (≈ 0.0405 nM).

For the compound `CC1(C)N=C(N)N=C(N)N1OCCCOc1ccc(OC(F)(F)F)cc1Cl`, the half-maximal inhibitory concentration (IC50) in data set [1] is 0.01 ng/mL (≈ 0.0244 nM); in data set [3] it was 0.031 ng/mL (≈ 0.0756 nM).

Regarding `CC(C)NC(=N)NC(=N)NOCCCOc1ccc(OC(F)(F)F)cc1`, the figures for the half-inhibitory concentration (IC50) in data set [1] and in data set [3] were more than 2500 ng/mL and more than 5000 ng/mL, respectively. Besides, the maximal velocity (Vmax) in data set [2] was determined as 13.5 nmol/min/mg.

Consider `N=C(NOCCCOc1ccc(OC(F)(F)F)cc1)NC(=N)NC1CC1`, for which the results for the IC50 in data set [1] and in data set [3] were more than 2500 ng/mL and more than 5000 ng/mL, respectively.

`CC(C)/N=C(N)/N=C(/N)NOCCCOc1ccc(OCC(F)(F)F)cc1`: the results for the half-maximal inhibitory concentration (IC50) in data set [1] and in data set [3] were more than 2500 ng/mL and more than 5000 ng/mL, respectively. For the same compound, in data set [2], the Vmax came to 18.7 nmol/min/mg.

On to `CC(C)/N=C(N)/N=C(/N)NOCCCOc1ccc(C(F)(F)F)cc1Cl`, for which the IC50 in data set [1] was 2230 ng/mL (≈ 5640 nM); in data set [3] it was more than 5000 ng/mL. In data set [2], the Vmax was found to be 15.4 nmol/min/mg.

Turning to `CC1(C)N=C(N)N=C(N)N1OCCCOc1ccc(Cl)c(Cl)c1`, the figures for the IC50 in data set [1] and in data set [3] were 0.009 ng/mL (≈ 0.025 nM) and 0.028 ng/mL (≈ 0.0777 nM), respectively.

For `CC1(C)N=C(N)N=C(N)N1OCCCOc1ccc(OC(F)(F)F)cc1`, the IC50 in data set [1] came to 0.01 ng/mL (≈ 0.0266 nM); in data set [3] it was 0.052 ng/mL (≈ 0.139 nM).

`CC1(C)N=C(N)N=C(N)N1OCCCOc1ccc(C(F)(F)F)cc1`: the 50% inhibitory concentration (IC50) is 0.01 ng/mL (≈ 0.0278 nM) in data set [1] and 0.063 ng/mL (≈ 0.175 nM) in data set [3].

As for `CC1(C)N=C(N)N=C(N)N1OCCCOc1ccc(OCC(F)(F)F)cc1Cl`, the results for the IC50 in data set [1] and in data set [3] were 0.022 ng/mL (≈ 0.0519 nM) and 0.081 ng/mL (≈ 0.191 nM), respectively.

As for `CC(C)/N=C(N)/N=C(/N)NOCCCOc1ccc(C(F)(F)F)cc1`, the concentration for half-maximal inhibition (IC50) was more than 2500 ng/mL in data set [1] and more than 5000 ng/mL in data set [3]. In data set [2], the Vmax was 10.8 nmol/min/mg.

Regarding `CC(C)/N=C(N)/N=C(/N)NOCCCOc1ccccc1OC(F)(F)F`, the IC50 was more than 2500 ng/mL in data set [1] and more than 5000 ng/mL in data set [3]. Further, in data set [2], the Vmax is given as 13.3 nmol/min/mg.

As to `CC1(C)N=C(N)N=C(N)N1OCCCOc1ccccc1OC(F)(F)F`, the half-maximal inhibitory concentration (IC50) in data set [1] amounted to 0.022 ng/mL (≈ 0.0586 nM); in data set [3] it was 0.053 ng/mL (≈ 0.141 nM).

On to `CC(C)NC(=N)NC(=N)NOCCCOc1ccc(Cl)c(Cl)c1`, for which the IC50 in data set [1] was determined as 845 ng/mL (≈ 2330 nM); in data set [3], 2550 ng/mL (≈ 7040 nM). Also, the Vmax in data set [2] is reported as 27.7 nmol/min/mg.

`CC1(C)N=C(N)N=C(N)N1c1ccc(Cl)cc1` [CYCLOGUANIL]: the IC50 in data set [1] was 0.328 ng/mL (≈ 1.3 nM); in data set [3], more than 2.5 ng/mL.

Take `[H]/N=C(\N/C(=N/[H])Nc1ccc(Cl)cc1)NC(C)C` [PROGUANIL]: the IC50 in data set [1] and in data set [3] was more than 5000 ng/mL in each case. Further, in data set [2], the Vmax stood at 19.6 nmol/min/mg.

Take `CCc1nc(N)nc(N)c1-c1ccc(Cl)cc1` [PYRIMETHAMINE]: the results for the IC50 in data set [1] and in data set [3] were 1.2 ng/mL (≈ 4.82 nM) and 130 ng/mL (≈ 523 nM), respectively.
